# Assay results as given in ChEMBL document CHEMBL1123617, “Antipsychotic activity of substituted gamma-carbolines” (J Med Chem, 1987).
# Columns and labels:
# [1] = biological target: T1, D(2) dopamine receptor (Rattus norvegicus, UniProt P61169); test: In vitro Dopamine receptor D2 affinity by using [3H]spiperone as the radioligand in rat limbic system at 1 uM concentration of compound; value may range from 238 to 401; format: tissue-based
# [2] = biological target: D(2) dopamine receptor (Rattus norvegicus) (UniProt P61169); test: In vitro Dopamine receptor D2 affinity by using [3H]spiperone as the radioligand in rat limbic system at 1 uM; format: tissue-based
# [3] = biological target: T2, Serotonin 2 (5-HT2) receptor (Rattus norvegicus, UniProt P30994+P08909+P14842); test: In vitro 5-hydroxytryptamine 2 receptor affinity by using [3H]spiperone as the radioligand in rat cortical tissue; value may range from 197 to 341
# [4] = system: Rattus norvegicus; test: Potential antipsychotic activity was assessed by measuring the ability to block the conditioned avoidance response(CAR) in rats on oral administration; value may range from 26 to 51; format: functional
# Outline: (§1)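 Each session had 60 trials, with a control session before every drug run. Trials with no avoidance response (avoidance block) were summed over rats at each dose and expressed as a percentage of total trials. Control avoidance was set at 100%. The dose giving 50% block (AB50) was fitted by least squares.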
# [5] = biological target: T1, D(2) dopamine receptor; test: In vitro Dopamine receptor D2 affinity by using [3H]spiperone as the radioligand in rat limbic system at 1 uM concentration of compound; value may range from 1 to 2; format: tissue-based
# [6] = biological target: T1, D(2) dopamine receptor; test: (§2) In vitro Dopamine receptor D2 affinity by using [3H]spiperone as the radioligand in rat limbic system at 1 uM concentration of compound; format: tissue-based
# [7] = system: Rattus norvegicus; test: Potential antipsychotic activity was assessed by measuring the ability to block the conditioned avoidance response(CAR) in rats on oral administration.; format: functional
# [8] = biological target: T2, Serotonin 2 (5-HT2) receptor; test: In vitro 5-hydroxytryptamine 2 receptor affinity by using [3H]spiperone as the radioligand in rat cortical tissue; value may range from 29 to 132
# [9] = system: Rattus norvegicus; test: Potential antipsychotic activity was assessed by measuring the ability to block the conditioned avoidance response(CAR) in rats on oral administration; format: functional
# [10] = system: Mus musculus; test: Ability to inhibit apomorphine (APO) induced climbing behavior in mice by intraperitoneal administration of compound.; value may range from 1 to 23; format: functional; conditions: ip
# [11] = system: Mus musculus; test: Ability to inhibit apomorphine (APO) induced stereotyped behavior in mice by intraperitoneal administration of compound; value may range from 22 to 31; format: functional; conditions: ip
# [12] = system: Rattus norvegicus; test: Potential antipsychotic activity was assessed by measuring the ability to block the conditioned avoidance response(CAR) in rats on oral administration; value may range from 6 to 63; format: functional; outline: as §1
# [13] = biological target: T2, Serotonin 2 (5-HT2) receptor; test: In vitro 5-hydroxytryptamine 2 receptor affinity by using [3H]spiperone as the radioligand in rat cortical tissue; value may range from 23 to 187
# [14] = biological target: T1, D(2) dopamine receptor; test: In vitro Dopamine receptor D2 affinity by using [3H]spiperone as the radioligand in rat limbic system at 1 uM concentration of compound; value may range from 84 to 130; format: tissue-based
# [15] = system: Rattus norvegicus; test: Potential antipsychotic activity was assessed by measuring the ability to block the conditioned avoidance response(CAR) in rats on oral administration; value may range from 10 to 31; format: functional; outline: as §1
# [16] = system: Mus musculus; test: Ability to inhibit apomorphine (APO) induced stereotyped behavior in mice by intraperitoneal administration of compound; value may range from 7 to 18; format: functional; conditions: ip
# Outline: (§3)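 Male CF-1 mice (20–25 g), acclimated at least 3 days, were given compound ip in 0.25% Tween 80 at 1, 10, 30 and 60 mg/kg (six mice per dose), alongside a concurrent vehicle group. Apomorphine 1 mg/kg sc was given 30 min later. Scoring at 5 min: stereotypy (sniffing-licking-gnawing) 0/1; climbing 0–2.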
# [17] = system: Mus musculus; test: Ability to inhibit apomorphine (APO) induced climbing behavior in mice by intraperitoneal administration of compound; value may range from 1 to 13; format: functional; conditions: ip; outline: as §3
# [18] = biological target: T2, Serotonin 2 (5-HT2) receptor; test: In vitro 5-hydroxytryptamine 2 receptor affinity by using [3H]spiperone as the radioligand in rat cortical tissue.; value may range from 76 to 299
# [19] = system: Rattus norvegicus; test: Potential antipsychotic activity was assessed by measuring the ability to block the conditioned avoidance response(CAR) in rats on oral administration; insigniificant activity, ip in shelf jump tset; format: functional
# [20] = biological target: T2, Serotonin 2 (5-HT2) receptor; test: In vitro 5-hydroxytryptamine 2 receptor affinity by using [3H]spiperone as the radioligand in rat cortical tissue; value may range from 136 to 220
# [21] = biological target: T1, D(2) dopamine receptor; test: In vitro Dopamine receptor D2 affinity by using [3H]spiperone as the radioligand in rat limbic system at 1 uM concentration of compound; value may range from 39 to 78; format: tissue-based
# [22] = biological target: T2, Serotonin 2 (5-HT2) receptor; test: In vitro 5-hydroxytryptamine 2 receptor affinity by using [3H]spiperone as the radioligand in rat cortical tissue.
# [23] = system: Rattus norvegicus; test: Potential antipsychotic activity was assessed by measuring the ability to block the conditioned avoidance response(CAR) in rats on oral administration; value may range from 30 to 62; format: functional; outline: as §1
# [24] = species: Mus musculus; test: animal or person; conditions: ip
# [25] = species: Mus musculus; test: animal or person; conditions: ip; remark: listed apart in the source
# [26] = biological target: T2, Serotonin 2 (5-HT2) receptor; test: In vitro 5-hydroxytryptamine 2 receptor affinity by using [3H]-Spiperone as the radioligand in rat cortical tissue; value may range from 12 to 66
# [27] = biological target: T1, D(2) dopamine receptor; test: In vitro Dopamine receptor D2 affinity by using [3H]spiperone as the radioligand in rat limbic system at 1 uM concentration of compound; value may range from […]; format: tissue-based
# [28] = biological target: T1, D(2) dopamine receptor; test: In vitro Dopamine receptor D2 affinity by using [3H]spiperone as the radioligand in rat limbic system at 1 uM concentration of compound; value may range from 14 to 22; format: tissue-based
# [29] = system: Rattus norvegicus; test: Potential antipsychotic activity was assessed by measuring the ability to block the conditioned avoidance response(CAR) in rats on oral administration; indicates insignificant activity; format: functional
# [30] = biological target: T1, D(2) dopamine receptor; test: In vitro Dopamine receptor D2 affinity by using [3H]spiperone as the radioligand in rat limbic system at 1 uM concentration of compound; value may range from 72 to 141; format: tissue-based
# [31] = biological target: D(2) dopamine receptor (Rattus norvegicus) (UniProt P61169); test: In vitro Dopamine receptor D2 affinity by using [3H]spiperone as the radioligand in rat limbic system at 1 uM concentration of compound at 1 uM; format: tissue-based
# [32] = biological target: T2, Serotonin 2 (5-HT2) receptor; test: In vitro 5-hydroxytryptamine 2 receptor affinity by using [3H]spiperone as the radioligand in rat cortical tissue; value may range from 165 to 263
# [33] = system: Rattus norvegicus; test: Potential antipsychotic activity was assessed by measuring the ability to block the conditioned avoidance response(CAR) in rats on oral administration; value may range from 11 to 81; format: functional; outline: as §1
# [34] = system: Rattus norvegicus; test: Potential antipsychotic activity was assessed by measuring the ability to block the conditioned avoidance response(CAR) in rats on oral administration; value may range from 8 to 35; format: functional; outline: as §1
# [35] = biological target: T1, D(2) dopamine receptor; test: In vitro Dopamine receptor D2 affinity by using [3H]spiperone as the radioligand in rat limbic system at 1 uM concentration of compound; value may range from 3 to 10; format: tissue-based
# [36] = biological target: T2, Serotonin 2 (5-HT2) receptor; test: In vitro 5-hydroxytryptamine 2 receptor affinity by using [3H]spiperone as the radioligand in rat cortical tissue; value may range from 6 to 75
# [37] = biological target: D(2) dopamine receptor (Rattus norvegicus) (UniProt P61169); test: as §2; format: tissue-based
# [38] = biological target: T2, Serotonin 2 (5-HT2) receptor; test: In vitro 5-hydroxytryptamine 2 receptor affinity by using [3H]spiperone as the radioligand in rat cortical tissue; value may range from 2.4 to 5.3
# [39] = system: Rattus norvegicus; test: Potential antipsychotic activity was assessed by measuring the ability to block the conditioned avoidance response(CAR) in rats on oral administration; value may range from 4 to 10; format: functional; outline: as §1
# [40] = system: Rattus norvegicus; test: Potential antipsychotic activity was assessed by measuring the ability to block the conditioned avoidance response(CAR) in rats on oral administration; value may range from 10 to 34; format: functional; outline: as §1
# [41] = biological target: T2, Serotonin 2 (5-HT2) receptor; test: In vitro 5-hydroxytryptamine 2 receptor affinity by using [3H]spiperone as the radioligand in rat cortical tissue.; value may range from 140 to 980
# [42] = biological target: T1, D(2) dopamine receptor; test: In vitro Dopamine receptor D2 affinity by using [3H]-Spiperone as the radioligand in rat limbic system at 1 uM concentration of compound; value may range from 4 to 15; format: tissue-based
# [43] = biological target: T1, D(2) dopamine receptor; test: In vitro Dopamine receptor D2 affinity by using [3H]spiperone as the radioligand in rat limbic system at 1 uM concentration of compound; value may range from 0.7 to 1.5; format: tissue-based
# [44] = biological target: T1, D(2) dopamine receptor; test: In vitro Dopamine receptor D2 affinity by using [3H]spiperone as the radioligand in rat limbic system at 1 uM concentration of compound; value may range from 20 to 130; format: tissue-based
# T1 sequence (P61169 whole entry): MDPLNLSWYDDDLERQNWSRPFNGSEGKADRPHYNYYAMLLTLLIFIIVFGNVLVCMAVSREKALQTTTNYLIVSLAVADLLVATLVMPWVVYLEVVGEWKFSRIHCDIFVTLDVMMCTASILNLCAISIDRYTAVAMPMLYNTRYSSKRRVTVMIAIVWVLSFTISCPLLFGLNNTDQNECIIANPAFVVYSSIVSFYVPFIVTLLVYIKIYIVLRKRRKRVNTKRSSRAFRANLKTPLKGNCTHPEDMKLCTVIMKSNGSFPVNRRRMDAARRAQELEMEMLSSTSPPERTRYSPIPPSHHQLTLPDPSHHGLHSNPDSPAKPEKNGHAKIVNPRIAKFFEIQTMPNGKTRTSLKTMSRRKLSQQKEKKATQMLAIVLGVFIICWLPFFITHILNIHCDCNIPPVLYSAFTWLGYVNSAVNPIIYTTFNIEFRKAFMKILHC
# D(2) dopamine receptor (Rattus norvegicus), sequence (P61169 whole entry): as above
compound,measurement,setting,value
c1ccc2nc(CCN3CCc4[nH]c5ccccc5c4C3)ccc2c1,Ki,[1],331 nM
Cl.c1cncc(CCCN2CCc3[nH]c4ccccc4c3C2)c1,inhibition,[2],43%
same,Ki,[3],252 nM
same,AB50,[4],33 mg/kg
Fc1ccc(-n2c3c(c4cc(F)ccc42)CN(CCCCc2ccnc4ccccc24)CC3)cc1,Ki,[5],1 nM
Cl.Fc1ccc2[nH]c3c(c2c1)CN(CCc1cnccn1)CC3,Ki,[6],63 nM
same,AB50,[7],>40 mg/kg
Cl.Clc1ccc2[nH]c3c(c2c1)CN(CCCCc1ccncc1)CC3,Ki,[8],60 nM
same,AB50,[9],36 mg/kg
CN1CCN(C2=Nc3cc(Cl)ccc3Nc3ccccc32)CC1 [CLOZAPINE],ED50,[10],5 mg/kg
same,ED50,[11],26 mg/kg
same,AB50,[9],11 mg/kg
Cl.Fc1ccc(-n2c3c(c4cc(F)ccc42)CN(CCc2ccncc2)CC3)cc1,AB50,[12],16 mg/kg
same,Ki,[13],55 nM
Cl.Fc1ccc2[nH]c3c(c2c1)CN(CCCc1cccnc1)CC3 [GEVOTROLINE HYDROCHLORIDE],Ki,[14],104 nM
same,AB50,[15],14 mg/kg
same,ED50,[16],11 mg/kg
same,ED50,[17],4 mg/kg
same,Ki,[18],136 nM
CC1CN(CCCN2CCc3[nH]c4ccc(Cl)cc4c3C2)CC(C)N1.Cl (configuration not stated),AB50,[19],>40 mg/kg
Cl.Clc1ccc2[nH]c3c(c2c1)CN(CCc1ccc2ccccc2n1)CC3,AB50,[7],>40 mg/kg
Cl.Fc1ccc2[nH]c3c(c2c1)CN(CCc1ccccn1)CC3,Ki,[20],173 nM
same,AB50,[9],38 mg/kg
Cl.Clc1ccc2[nH]c3c(c2c1)CN(CCCN1CCN(c2ncccn2)CC1)CC3,Ki,[21],55 nM
same,AB50,[7],>40 mg/kg
C[C@@H]1CN(CCCn2c3ccccc3c3ccccc32)C[C@H](C)N1 [RIMCAZOLE],IC50,[22],> 0.00005 M
same,AB50,[23],39 mg/kg
O=C(CCCN1CCC(O)(c2ccc(Cl)cc2)CC1)c1ccc(F)cc1 [HALOPERIDOL],ED50,[24],0.1 mg/kg
same,AB50,[7],0.2 mg/kg
same,ED50,[25],0.1 mg/kg
Cl.Clc1ccc2[nH]c3c(c2c1)CN(CCCc1cccnc1)CC3,Ki,[26],28 nM
same,AB50,[7],>40 mg/kg
same,Ki,[27],126 nM
Fc1ccc(C(CCCN2CCc3[nH]c4ccc(F)cc4c3C2)c2ccc(F)cc2)cc1,Ki,[28],18 nM
Cl.Clc1ccc2[nH]c3c(c2c1)CN(CCc1ccccn1)CC3,AB50,[29],>40 mg/kg
same,Ki,[30],103 nM
Cl.c1ccc2c3c([nH]c2c1)CCN(CCCCc1ccncc1)C3,AB50,[7],>20 mg/kg
same,inhibition,[31],41%
Cl.Fc1ccc2[nH]c3c(c2c1)CN(CCc1ccncc1)CC3 [CARVOTROLINE HYDROCHLORIDE],Ki,[32],211 nM
same,AB50,[33],23 mg/kg
Cl.Fc1ccc(-n2c3c(c4cc(F)ccc42)CN(CCc2cnccn2)CC3)cc1,AB50,[34],16 mg/kg
same,Ki,[35],5 nM
same,Ki,[36],23 nM
c1ccc(CCN2CCc3[nH]c4ccccc4c3C2)nc1,inhibition,[37],33%
Cl.Fc1ccc(-n2c3c(c4cc(F)ccc42)CN(CCc2ccccn2)CC3)cc1,Ki,[38],3.6 nM
same,AB50,[39],6 mg/kg
Cl.Fc1ccc2[nH]c3c(c2c1)CN(CCCCc1ccncc1)CC3,AB50,[40],15 mg/kg
same,Ki,[41],480 nM
Fc1ccc(-n2c3c(c4cc(F)ccc42)CN(CCCCc2ccncc2)CC3)cc1,Ki,[42],7 nM
Cl.Fc1ccc(-n2c3c(c4cc(F)ccc42)CN(CCc2ccc4ccccc4n2)CC3)cc1,Ki,[43],1 nM
same,AB50,[7],40 mg/kg
c1cnc(N2CCN(CCCN3CCc4[nH]c5ccccc5c4C3)CC2)nc1,Ki,[44],60 nM
